Measurements reported in ChEMBL document CHEMBL3414503, “Distinct novel quinazolinone exhibits selective inhibition in MGC-803 cancer cells by dictating mutant p53 function” (Eur J Med Chem, 2015).
Active and inactive are the calls of the source. The calls are words filed in the database; no cut-off is given here.

Assays:
HepG2 = assay: Cytotoxicity against human HepG2 cells assessed as cell viability after 48 hrs by MTT assay; type: functional, cell-based; settings: HepG2, 48 h
Summary of the method: (§1)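 Cells were trypsinized, seeded in 96-well plates at 2 × 10³ cells/well and grown for 24 h. Medium was then replaced with compound solutions (in DMSO, range from 0.1) for 48 h, and viability was read by MTT. Cancer lines were grown in RPMI 1640 + 10% FCS. IC50 from 3 independent experiments, each in triplicate.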

NCI-H460 = assay: Cytotoxicity against human NCI-H460 cells assessed as cell viability after 48 hrs by MTT assay; type: functional, cell-based; settings: NCI-H460, 48 h; summary of the method: as §1
MGC-803 [1] = assay: Cytotoxicity against human MGC803 cells assessed as cell viability after 48 hrs by MTT assay; type: functional, cell-based; settings: MGC-803, 48 h; summary of the method: as §1
A-375 = assay: Cytotoxicity against human A375 cells assessed as cell viability after 48 hrs by MTT assay; type: functional, cell-based; settings: A-375, 48 h; summary of the method: as §1
MGC-803 [2] = assay: Cell cycle arrest in human MGC803 cells assessed as accumulation at sub G1 phase at 1 uM after 48 hrs by propidium iodide staining-based FACS analysis relative to control; type: functional
MGC-803 [3] = assay: Cell cycle arrest in human MGC803 cells assessed as accumulation at G0/G1 phase at 1 uM after 48 hrs by propidium iodide staining-based FACS analysis relative to control; type: functional
MGC-803 [4] = assay: Cell cycle arrest in human MGC803 cells assessed as accumulation at S phase at 1 uM after 48 hrs by propidium iodide staining-based FACS analysis relative to control; type: functional
MGC-803 [5] = assay: Cell cycle arrest in human MGC803 cells assessed as accumulation at G2/M phase at 1 uM after 48 hrs by propidium iodide staining-based FACS analysis relative to control; type: functional
MGC-803 [6] = assay: Cell cycle arrest in human MGC803 cells assessed as accumulation at sub G1 phase at 10 uM after 48 hrs by propidium iodide staining-based FACS analysis relative to control; type: functional
MGC-803 [7] = assay: Cell cycle arrest in human MGC803 cells assessed as accumulation at G0/G1 phase at 10 uM after 48 hrs by propidium iodide staining-based FACS analysis relative to control; type: functional
MGC-803 [8] = assay: Cell cycle arrest in human MGC803 cells assessed as accumulation at S phase at 10 uM after 48 hrs by propidium iodide staining-based FACS analysis relative to control; type: functional
MGC-803 [9] = assay: Cell cycle arrest in human MGC803 cells assessed as accumulation at G2/M phase at 10 uM after 48 hrs by propidium iodide staining-based FACS analysis relative to control; type: functional
MGC-803 [10] = assay: Cytotoxicity against human MGC803 cells assessed as cell size at 1 uM after 48 hrs by FACS analysis relative to control; type: functional
Summary of the method: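 Cells treated 48 h with DMSO or compound at […] as printed. Forward scatter (mean FSC-H) measured by FACS and given relative to control cells.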

MGC-803 [11] = assay: Induction of apoptosis in human MGC803 cells assessed as chromatin condensation at 1 to 10 uM after 48 hrs by Hoechst 33258 staining-based fluorescence confocal microscopic analysis; type: functional, cell-based
Summary of the method: (§2)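 MGC-803 cells grown on glass slides and treated 48 h. They were then washed in PBS, fixed in 4% paraformaldehyde and permeabilized with 1% Triton X-100. After four washes, Hoechst 33258 ([…] final) was added in the last wash to stain nuclei.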

MGC-803 [12] = assay: Induction of apoptosis in human MGC803 cells assessed as chromatin fragmentation at 1 to 10 uM after 48 hrs by Hoechst 33258 staining-based fluorescence confocal microscopic analysis; type: functional, cell-based; summary of the method: as §2
[13] = tested on: Cellular tumor antigen p53 (Homo sapiens), P04637 [UNDEFINED MUTATION]; assay: Inhibition of P53 mutant in human MGC803 cells assessed as AIF release from mitochondria and translocation to nucleus at 1 to 10 uM after 48 hrs by immunostaining assay; type: cell-based; settings: MGC-803
Chain of Cellular tumor antigen p53 (Homo sapiens), P04637 [UNDEFINED MUTATION] (P04637 whole entry, looked up, stated change not applied): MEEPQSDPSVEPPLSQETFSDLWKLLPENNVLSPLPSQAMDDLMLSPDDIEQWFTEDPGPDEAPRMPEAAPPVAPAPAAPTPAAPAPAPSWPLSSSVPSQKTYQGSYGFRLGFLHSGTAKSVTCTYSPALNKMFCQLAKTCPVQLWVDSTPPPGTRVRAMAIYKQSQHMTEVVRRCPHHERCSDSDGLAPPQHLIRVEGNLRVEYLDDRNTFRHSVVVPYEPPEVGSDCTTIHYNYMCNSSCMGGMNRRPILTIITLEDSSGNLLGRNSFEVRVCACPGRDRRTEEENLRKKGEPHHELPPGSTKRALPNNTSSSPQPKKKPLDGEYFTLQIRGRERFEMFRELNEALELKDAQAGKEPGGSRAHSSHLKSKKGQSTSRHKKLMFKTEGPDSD
Summary of the method: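 MGC-803 cells on slides, 48 h after treatment, were washed in PBS and fixed in 4% paraformaldehyde. They were immunostained for AIF with primary antibody and a Cy3-conjugated secondary.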

MGC-803 [14] = assay: Induction of apoptosis in human MGC803 cells assessed as caspase-3 activation at 5 uM after 24 hrs by FITC-DEVD-FMK probe-based flow cytometric analysis (reference value: 1.8%); type: functional
Summary of the method: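 Treated and control MGC-803 cells (5 µM, 24 h) harvested at 1 × 10⁶ cells/mL in RPMI 1640 + 10% FCS. Incubated with FITC-DEVD-FMK for 1 h at 37 °C, 5% CO₂, then analysed by flow cytometry with 488 nm excitation. Given as percent change versus untreated control.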

[15] = tested on: Cellular tumor antigen p53 (Homo sapiens), P04637 [UNDEFINED MUTATION]; assay: Inhibition of P53 mutant in human MGC803 cells assessed as decrease in p21 expression at 1 to 10 uM after 24 hrs by Western blot analysis; type: cell-based; settings: MGC-803
Summary of the method: (§3)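 MGC-803 cells, 3 × 10⁵ per well of a 6-well plate, exposed to compound for 24 h. Cells were washed in ice-cold PBS and lysed in sample buffer, then run on SDS-PAGE and transferred to nitrocellulose. Blots were probed with primary antibodies and […] anti-rabbit IgG and developed by ECL.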

[16] = tested on: Cellular tumor antigen p53 (Homo sapiens), P04637 [UNDEFINED MUTATION]; assay: Inhibition of P53 mutant phosphorylation at s392 in human MGC803 cells at 1 to 10 uM after 24 hrs by Western blot analysis; type: cell-based; settings: MGC-803; summary of the method: as §3
[17] = tested on: Cellular tumor antigen p53 (Homo sapiens), P04637 [UNDEFINED MUTATION]; assay: Inhibition of P53 mutant acetylation at k373 in human MGC803 cells at 1 to 10 uM after 24 hrs by Western blot analysis; type: cell-based; settings: MGC-803; summary of the method: as §3
[18] = Cytotoxicity against human WI38 cells expressing wild type p53 assessed as cell viability at 1 to 10 uM after 48 hrs by MTT assay; type: cell-based; settings: wi-38, 48 h
Summary of the method: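 WI-38 normal lung fibroblasts, grown in DMEM + 10% FCS, seeded at 2 × 10³ cells/well in 96-well plates for 24 h. Then exposed to compound (in DMSO) for 48 h, with viability by MTT.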

[19] = tested on: Cellular tumor antigen p53 (Homo sapiens), P04637 [UNDEFINED MUTATION]; assay: Inhibition of P53 mutant in human MGC803 cells assessed as upregulation of Bim expression at 1 to 10 uM after 24 hrs by Western blot analysis; type: cell-based; settings: MGC-803
[20] = tested on: Cellular tumor antigen p53 (Homo sapiens), P04637 [UNDEFINED MUTATION]; assay: Inhibition of P53 mutant in human MGC803 cells assessed as downregulation of Bcl-2 expression at 1 to 10 uM after 24 hrs by Western blot analysis; type: cell-based; settings: MGC-803
[21] = tested on: Cellular tumor antigen p53 (Homo sapiens), P04637 [UNDEFINED MUTATION]; assay: Inhibition of P53 mutant in human MGC803 cells assessed as change in BAX expression at 1 to 10 uM after 24 hrs by Western blot analysis; type: cell-based; settings: MGC-803
[22] = tested on: Cellular tumor antigen p53 (Homo sapiens), P04637 [UNDEFINED MUTATION]; assay: Inhibition of P53 mutant in human MGC803 cells assessed as upregulation of cdk2 activity at 1 to 10 uM after 24 hrs by Western blot analysis; settings: MGC-803

inhibition [13]: Active
inhibition [15]: Active
inhibition [16]: Active
inhibition [17]: Active
inhibition [19]: Active
inhibition [20]: Active
inhibition [21]: inactive
inhibition [22]: Active
SMILES: COc1cc2nc(/C=C/c3ccc(Cl)cc3)n(CCCN(C)C)c(=O)c2cc1OC
IC50 (HepG2): 6.96 µM
IC50 (NCI-H460): 7.15 µM
IC50 (MGC-803 [1]): 3.18 µM
IC50 (A-375): > 20 µM
Activity (MGC-803 [2]): 4.89%
Activity (MGC-803 [3]): 51.79%
Activity (MGC-803 [4]): 29.22%
Activity (MGC-803 [5]): 14.1%
Activity (MGC-803 [6]): 30.4%
Activity (MGC-803 [7]): 19.42%
Activity (MGC-803 [8]): 29.93%
Activity (MGC-803 [9]): 20.25%
Activity (MGC-803 [10]): 59.4%
Activity (MGC-803 [11]): Active
Activity (MGC-803 [12]): Active
Activity (MGC-803 [14]): 3.5%
Activity [18]: Non-toxic
